Rows were chosen to be rich in hits. Some 4.5% of all compounds tested hit in one or more screens of this group.
GPR7 antagonist = blocks human GPR7 receptor signaling. GPR7-expressing cells, fluorescence antagonist assay. actives 1.1% (n = 290,000). inhibition, % at 4.4 µM; in the data active means inhibition above about 16%, passing the limit was not always enough;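 further: cells stimulated with the agonist NPW; 0% = agonist with vehicle and 100% = vehicle without agonist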
OX1R antag-1 = blocks the human orexin 1 receptor; O43613; OX1R-expressing cells, FRET antagonist read-out; inhibition, % at 6.6 µM; actives 1.8% (n = 330,000); AID 485270; in the data active means inhibition mostly above about 38%, no sharp cut-off; inactive means mostly below about 40%;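 further: 0% = agonist challenge alone and 100% = reference antagonist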
OX1R antag-2 = blocks the human orexin 1 receptor | CHO/OX1R cells, Fluo-8 calcium fluorescence, orexin A | inhibition, % at 5 µM | actives 0.43% (n = 330,000) | AID 434989;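 active means inhibition above its plate's threshold, mean inhibition of all tested compounds on the plate plus 3 SD, cut at about 37% in these data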;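 further: 0% = orexin A challenge wells and 100% = SB-334867-A antagonist wells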
TAAR1 antag = human TAAR1 antagonism; Q96RJ0; CHO RD-HGA16 TAAR1, Fluo-8 calcium fluorescence, antagonist; inhibition, % at 3 µM; actives 1.5% (n = 360,000); AID 624466;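 active means inhibition above a per-plate cutoff, the mean inhibition of test compounds on that plate plus 3 SD, cut at about 49% in these data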;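 further: 0% = DMSO plus EC80 beta-PEA response and 100% = DMSO alone without agonist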
Target sequence (Q96RJ0 whole entry, looked up): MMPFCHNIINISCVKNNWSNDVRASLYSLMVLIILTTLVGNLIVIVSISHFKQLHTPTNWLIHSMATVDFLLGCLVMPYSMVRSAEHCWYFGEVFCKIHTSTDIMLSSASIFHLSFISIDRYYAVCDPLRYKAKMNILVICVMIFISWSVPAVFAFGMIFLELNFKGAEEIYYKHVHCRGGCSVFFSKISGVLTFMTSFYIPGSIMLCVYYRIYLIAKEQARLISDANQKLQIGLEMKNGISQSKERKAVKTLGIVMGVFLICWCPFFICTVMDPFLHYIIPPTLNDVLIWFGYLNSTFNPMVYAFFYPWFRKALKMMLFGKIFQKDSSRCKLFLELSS
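Test system: RD-HGA16 CHO cells with stable hTAAR1 and Gα16 / Probe or stimulus: EC80 β-phenethylamine stimulus / Times: seeding 17-24 h prior, 75-min 37 °C, 30-min RT dye loading / Detection: Fluo-8 calcium-sensitive fluorescence / Read-out basis: % inhibition scaled between DMSO and EC80 PEA controls / Repeats: singlicate, one well per test compound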
CHO parental Ca = counter-screen: ATP calcium response change in parental CHO cells; AID 463079; inhibition, % at 5.6 µM; parental CHO-K1, ATP-induced calcium, Fluo-8 fluorescence; actives 0.63% (n = 330,000);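 active means inhibition above that plate's mean sample inhibition plus 3 SD, cut at about 26% in these data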;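 further: 0% = ATP-challenged DMSO wells and 100% = DMSO wells without ATP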
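Test system: untransfected parental CHO cell line. Compound: one dose, 5.6 µM nominal. Detection: intracellular calcium via Fluo-8 no-wash fluorescent dye. Measure: % inhibition. Benchmarks: ATP-challenged DMSO wells low, unchallenged DMSO wells high.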
TAAR1 ag = agonists of human TAAR1 | activation, % at 3 µM | CHO RD-HGA16 TAAR1, Fluo-8 calcium fluorescence; vehicle wells 0%, saturating PEA agonist 100% | AID 624467 | Q96RJ0 | actives 0.99% (n = 360,000);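 active means activation above the mean activation of all test compounds in the run plus 3 SD, cut at about 38% in these data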
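test system = CHO RD-HGA16 cells carrying human TAAR1 plus Gα16 | schedule = 17-24 h seeding, 75 min 37 °C dye, 30 min RT | compound dosing = 3 µM single concentration | control set = DMSO and PEA EC100 | replicates = n 1 | signal = Fluo-8 fluorescence, 5 s baseline then 140 s kinetic read | measure = percent activation vs PEA EC100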
nonsel antag count = counter-screen for TAAR1 antagonists: nonselective antagonists; shares compounds with TAAR1 antag; counterscreen cell line, calcium fluorescence, antagonist mode; inhibition, % at 3 µM; actives 77% (n = 2,400); AID 651780; in the data active means inhibition above about 22%;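 further: CHO-Ga16 host cells stimulated with ATP at an EC80 level; 0% = agonist EC80 plus vehicle and 100% = vehicle without agonist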
TAAR1 ant conf = confirmation of human TAAR1 antagonists; actives 40% (n = 2,400); AID 651785; TAAR1-expressing cells, fluorescence antagonist read-out; shares compounds with TAAR1 antag; inhibition, % at 3 µM; in the data active means inhibition above about 49%;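 further: CHO-Ga16 host cells challenged with agonist PEA near its EC80; 0% = agonist at EC80 plus vehicle and 100% = vehicle with no agonist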
Ga16 ag counter = nonselective Ga16 agonist in TAAR1 antagonist counter-screen; activation, % at 3 µM; shares compounds with TAAR1 antag; AID 651953; actives 18% (n = 2,400); Ga16-expressing cells, calcium fluorescence, agonist counterscreen; in the data active means activation above about 12%;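 further: 0% = vehicle wells and 100% = saturating stimulus response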
TAAR1 ag counter = activates human TAAR1 in antagonist counter-screen. shares compounds with TAAR1 antag. hTAAR1 cell line, fluorescence activation, agonist mode. actives 2% (n = 2,400). AID 651955. activation, % at 3 µM; in the data active means activation above about 37%;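 further: CHO cells stably expressing TAAR1 with calcium dye readout; 0% = DMSO vehicle and 100% = full agonist response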
The depositor's hits bear a star; x = no result given.

SMILES	GPR7 antagonist	OX1R antag-1	OX1R antag-2	TAAR1 antag	CHO parental Ca	TAAR1 ag	nonsel antag count	TAAR1 ant conf	Ga16 ag counter	TAAR1 ag counter
CN1CCN(c2cccc3c2C(=O)c2ccccc2C3=O)CC1	-10	x	x	-14	x	3	x	x	x	x
O=P(Nc1ccccc1)(Oc1ccccc1)Oc1ccccc1	-5	27	-7	74*	-8	8	27*	59*	8	6
C[C@]1(O)CCC2C3CC[C@H]4C[C@@H](OC(=O)CNC(=O)CN)CC[C@]4(C)C3CC[C@@]21C (stereo not given in full)	x	19	-28	15	-1	31	x	x	x	x
CSCCC(c1nnnn1Cc1ccccc1)N1CCC(n2c(=O)[nH]c3ccccc32)CC1 (stereo not given)	x	x	x	70*	x	17	22*	52*	11	29
O=C1NCN(c2ccccc2)C12CCN(C(c1ccnc3ccccc13)c1nnnn1-c1ccc3c(c1)OCCO3)CC2 (stereo not given)	x	x	x	59*	x	19	29*	43	10	11
O=C1NC(=O)C(=Cc2ccc(-c3ccc(S(=O)(=O)N4CCOCC4)cc3)o2)C(=O)N1	-1	31	-8	-2	4	8	x	x	x	x
O=C1NCN(c2ccccc2)C12CCN(C(CCc1ccccc1)c1nnnn1Cc1ccccc1)CC2 (stereo not given)	x	x	x	19	x	0	x	x	x	x
Cc1cccc(OP(N)(=O)Oc2cccc(C)c2)c1	-10	2	1	6	12	5	x	x	x	x
Cn1c(O)c(C=Nc2ccc(F)cc2)c(=O)[nH]c1=O	-11	6	3	-3	-3	0	x	x	x	x
Cc1c(C(=O)N2CCC3(CC2)OCCO3)sc2ncnc(N3CCN(c4ccccn4)CC3)c12	-13	12	-8	61*	-11	23	28*	50*	8	7
C=C1[C@@H](C)[C@H]2[C@H](Cc3ccccc3)NC(=O)[C@]23OC(=O)/C=C/[C@H](O)CCC[C@@H](C)C/C=C/[C@H]3[C@@H]1O	-17	19	-16	72*	-12	20	32*	55*	11	13
COc1ccccc1OCCCn1cc(C(=O)c2ccco2)c2ccccc21	-13	41	-26	54*	-35	7	27*	39	4	4
CC(=O)C1(c2ccccc2)CCN(C(=O)C2CCC(=O)N(CCc3cccc(F)c3)C2)CC1 (stereo not given)	0	33	-22	61*	-6	15	21	45	8	8
CCCCC1C(=O)NC(=S)N(C)C1=O (stereo not given)	x	x	x	-3	x	2	x	x	x	x
O=C(c1ccco1)c1cn(Cc2ccc(Cl)cc2)c2ccccc12	19	18	-29	17	-28	6	x	x	x	x
Fc1ccc(C2=CCN(C(c3cccs3)c3nnnn3CCc3ccccc3)CC2)cc1 (stereo not given)	-4	18	-13	2	-15	4	x	x	x	x
c1ccc(-c2nc3ccccc3nc2-c2ccc(CN3CCC(n4nnc5ccccc54)CC3)cc2)cc1	x	x	x	51*	x	1	16	32	0	-2
O=C1NCN(c2ccccc2)C12CCN(C(CCc1ccccc1)c1nnnn1-c1ccc3c(c1)OCCO3)CC2 (stereo not given)	x	x	x	-10	x	0	x	x	x	x
CSCCC(c1nnnn1Cc1ccccc1)N1CCC2(CC1)C(=O)NCN2c1ccccc1 (stereo not given)	x	x	x	52*	x	13	28*	40	7	6
